Measurements: ChEMBL document CHEMBL4513216, “Probing the Open Global Health Chemical Diversity Library for Multistage-Active Starting Points for Next-Generation Antimalarials” (ACS Infect Dis, 2020)

Experiment: Toxicity liver stage against HepG2, at 10uM
Format: cell-based
Set-up: test concentration 10 uM, cell line HepG2-A16-CD81EGFP
Details: human, HepG2-A16-CD81EGFP cells; read-out: INHIBITION
In short: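 Uninfected HepG2-A16-CD81EGFP cells, 3 × 10^3 per well, 1536-well, plated on prespotted compound at 10 μM final, parasite-free screening media added to match infected plates; puromycin 10 μM positive, DMSO 0.5% negative; run in parallel with 48 h PbLuc assay at 37 °C, 5% CO2; viability by CellTiter-Glo luminescence, normalized to controls.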

Compound | cytotoxicity at 10 µM [%]
CN(C)C(CNC(=O)c1nc(N2CCOCC2)ncc1Cl)c1ccco1 (stereo not given) | 7.96
COc1ccc(Cl)cc1NCC(=O)NCCNc1cnccn1 | -11.4
CCN(CC)CC[C@H]1CN(C(=O)NC2CCCCC2)CC[C@H]1CC(=O)O | 7.77
CC(C)NC(=O)NC[C@H]1OC[C@@H](NCc2ccccc2O)[C@@H]1O | -1.69
O=C1CC2(CCN(C(=O)c3ccccn3)CC2)Oc2c(Cl)cc(Cl)cc21 | 1.73
O=C(NCCCn1ccnc1)c1cccnc1OCC(F)(F)F | 6.58
COc1ccccc1CN1CC(OC)CN(C(=O)CC(C)C)CC1=O (stereo not given) | -3.3
COc1cccc(OC)c1C(=O)N1CC(=O)N(C2CCC2)CC(O)C1 (stereo not given) | -5.59
COc1cc2nc(C)n(CC(=O)NCCO)c(=O)c2cc1OC | -8.12
CN(C)C(CNc1c(NCc2ccco2)c(=O)c1=O)c1ccccc1 (stereo not given) | 5.16
CC(C)NC(=O)N1CCC2(CC1)COc1ccccc1S(=O)(=O)N(C)C2 | 7.02
O=C1CCCN1Cc1ncn2c1CN(C(=O)Cc1ccccc1)CCC2 | 6.49
Cc1nnn2c1COCC(CNC(=O)c1cnoc1C)C2 (stereo not given) | -2.69
Cc1cccc(CN2C[C@@H]3CN(C(=O)c4ccnnc4)C[C@@H]3C2=O)c1 | -6.89
CN(C)CCCNC(=O)c1cc(Cl)ccc1Cl | -6.56
CC(CO)NC(=O)c1ccc2[nH]/c(=N\S(C)(=O)=O)sc2c1 (stereo not given) | -3.24
CCOC(=O)N1CCN(C(=O)c2snnc2-c2ccc(OC)cc2)CC1 | 3.56
O=C(CSC1CCc2ccccc2NC1=O)NCCc1ccc(O)cc1 (stereo not given) | -4.25
CC(=O)c1c(C)nn(S(=O)(=O)c2ccc(C)c(C)c2)c1C | -8.46
CCCc1noc(C2CCN(S(=O)(=O)c3cccs3)CC2)n1 | 1.5
CCn1nccc1CNC(=O)C(C)n1cc2c(n1)c(C)nn2C (stereo not given) | 5.32
Cc1ccc(-c2noc(C3CCN3C(=O)c3ccc(=O)[nH]n3)n2)s1 (stereo not given) | 7.53

Compound | cytotoxicity at 10 µM [%]
Cc1cnn(CCNCc2nccn2CC(F)(F)F)c1 | 6.51
Cc1nccn1-c1ccc(NS(=O)(=O)c2cnn(C)c2)cn1 | -6.38
CC1(C)CN(C(=O)Nc2cc(C(F)(F)F)c[nH]c2=O)CCO1 | 5.12
COC(=O)c1cccc(CNC(=O)CCC(F)(F)F)c1 | 11.6
CCn1cnnc1CNC(=O)N(C)Cc1c(F)cccc1Cl | -5.56
NC(=O)NC(=O)C(c1ccccc1)N1CCN(Cc2ccsc2)CC1 (stereo not given) | 1.94
O=C1CCCN1Cc1ccc(C(=O)N2CCCC2c2cccs2)cc1 (stereo not given) | 3.78
CC(C)NC(=O)CN1CCC2(CC1)OCCO2 | -8.67
CC(CNC(=O)N1CCN(Cc2ccon2)CC1)N(C)C1CC1 (stereo not given) | -6.74
CCCNC(=O)CCNC(=O)c1ccccc1N1CCOCC1 | 0.321
Cc1noc(C)c1CNC(=O)N1CCC(OCC2CC2)CC1 | -11
c1ccc2c(N3CCOC(Cn4cccn4)C3)ncnc2c1 (stereo not given) | -1.04
O=S(=O)(c1cccnc1)N1CCCC1COc1ccccc1 (stereo not given) | -9.32
CC(C)C1CN(S(=O)(=O)Cc2cccc(C#N)c2)CCS1 (stereo not given) | 2.66
Cc1cc(F)ccc1-n1cc(O)c(C(=O)NCC2(O)CCC2)n1 | 0.477
N#Cc1ccc(NCCC2CCN(CC(F)(F)F)CC2)nc1 | 5.92
O=C(c1ccncc1)N1CCN(C(=O)c2coc3ccccc23)CC1 | 4.27
CC1(C(=O)NCCN2CCCCC2)CCCN1C(=O)c1ccccc1 (stereo not given) | -6.44
CNC(=O)NC(=O)CNC(CC(F)(F)F)c1ccc(F)cc1 (stereo not given) | 7.69
CC(C)(C(=O)O)S(=O)(=O)c1ccc(Br)cc1 | 4.67
CN(Cc1ccncc1)C(CO)c1cccc(Br)c1 (stereo not given) | 15.4
Cc1ccc(N2CCCC(N3CCC(CO)CC3)C2=O)cc1 (stereo not given) | 0.473

Compound | cytotoxicity at 10 µM [%]
COCc1nn(Cc2ccc(Br)s2)c(=O)o1 | 1.99
O=C(NCc1ccc(Br)c(F)c1)Nc1cn[nH]c1 | -6.62
CCOCc1ccc(NC(=O)NC2CCCn3nc(CC)nc32)cc1 (stereo not given) | -7.68
Cc1nc(C(C)(C)NC(=O)Nc2ccccc2)no1 | -1.48
Cc1cc(N2CCN(CC(=O)N(C)C)CC2)nc(-c2ccncc2)n1 | -3.96
Fc1cnc(N2CCC3(CCCN(c4nncs4)C3)C2)nc1 (stereo not given) | 2.15
CN(C)C(=O)[C@H]1C[C@@H]2CCN(Cc3ccncc3)C[C@H]2O1 | 0.866
O=C(c1cn2ccsc2n1)N1CCN(CC2CC2)[C@@H]2CS(=O)(=O)C[C@@H]21 | -2.82
CN1CCN(Cc2ccccc2Oc2cncc(C(N)=O)n2)CC1 | -4.89
CSc1ccccc1CN1CCn2nc(CNC(=O)N(C)C)cc2C1 | 19.5
CCCc1cnc(C)nc1NC(C)Cc1cnccn1 (stereo not given) | -7.96
CCC(C(=O)N1CCS(=O)(=O)CC1)n1cccn1 (stereo not given) | 1.28
Cc1ccc(-c2cnnc(NCC3(N4CCOCC4)CCCC3)n2)o1 | -6.79
Cc1ccccc1-n1cc(CNC(=O)CC2C(=O)NCCN2C)cn1 (stereo not given) | 2.4
COc1ccc(C(=O)N2CC[C@@H](N3CCC(O)CC3)[C@H](O)C2)cc1C | -8.1
N[C@@H]1c2ccccc2C2(CCN(C(=O)c3ccc(=O)[nH]c3)CC2)[C@H]1O | 3.27
CN(CC1CCCCO1)c1ncnc2cc(F)ccc12 (stereo not given) | -2.15
O=C(CCN1CCCC(CO)(CC2CC2)C1)NCc1cccc(Cl)c1 (stereo not given) | -1.07
O=C(Cc1ccc(F)cc1Cl)N[C@@H]1CCNC[C@H]1O | -0.918
COC(=O)c1ccc(NC(=O)CNCc2ccco2)cc1 | -12
Cc1ccc(CN2CCC(Cc3nnc(CO)n3C)CC2)cc1C | 5.19
COc1ccc(F)c(CN2CCCC(O)(CNC3CCCCC3)C2=O)c1 (stereo not given) | 8.28

Compound | cytotoxicity at 10 µM [%]
COc1cccn(Cc2nnc(-c3cccc(F)c3)o2)c1=O | 2
COCCC(=O)N1CCCC(CCc2ccc(F)c(F)c2)C1 (stereo not given) | -2.59
FC(F)(F)C1CN(Cc2cccc(-c3ccccn3)c2)CCO1 (stereo not given) | -7.73
Cc1[nH]c(=O)[nH]c(=O)c1CN1CCCC(CCc2ccc(F)c(F)c2)C1 (stereo not given) | 1.4
C=C(C)COc1ccccc1C(=O)N(C)C(C)c1c(C)n[nH]c1C (stereo not given) | 3.23
COC(=O)c1ccc2ccn(CC3CCNC3)c(=O)c2c1 (stereo not given) | -28
CC(NC(=O)NCc1cccc(F)c1)(C(=O)O)c1ccco1 (stereo not given) | -3.33
COc1c(CNCc2ccc3c(c2)OCO3)c(C(C)C)nn1C | 0.745
CC(C)c1nn(C)c(N2CCOCC2)c1CNC(C)c1ccco1 (stereo not given) | -5.93
Cc1cc(C(=O)N2CCCC2c2noc(C(C)C)n2)c(C)o1 (stereo not given) | -3.54
COc1ccccc1CC(=O)N1CCCC(CNS(C)(=O)=O)C1 (stereo not given) | 0.691
Cc1cc(C(=O)NCc2ccnc(N3CCOCC3)c2)c(C)s1 | -0.426
Cc1nc(CN2CCN(C(C)c3nc(C4CC4)no3)CC2)oc1C (stereo not given) | -5.95
Cc1cc(C)n(CC2CCCCN2C(=O)CCc2ccncc2)n1 (stereo not given) | 2.1
Cn1cc(C2CCCN2C(=O)CCc2cnn(-c3ccccc3)c2)cn1 (stereo not given) | -6.88
CN(C)c1cc2c(nn1)CCN(C(=O)C1CCCc3ccccc31)C2 (stereo not given) | -8.57
Fc1ccc(-c2nc(CN3CCCC3Cn3cncn3)co2)cc1 (stereo not given) | -8.28
CCOCC(O)CN1CCN(C(=O)c2ccc(N(C)C)nn2)CC1 (stereo not given) | -13.1
O=C(NCCN1CCCCCC1)c1n[nH]c(=O)c2ccccc12 | -9.86
CCc1nc(CN(C)C2CCN(CC(F)(F)F)C2)no1 (stereo not given) | -16.8
Cc1ccc(CNC(=O)CN2CCOC(Cn3cncn3)C2)s1 (stereo not given) | -8.45
Cc1nc(C)n(CC2CCCN(CCOc3ccccc3F)C2)n1 (stereo not given) | -18.5

Compound | cytotoxicity at 10 µM [%]
CCn1ncc2c1CCCC2NCc1ccc2c(c1)CCO2 (stereo not given) | -4.47
Cc1cccc(C2(C(=O)NCC3CCN(CC(F)(F)F)C3)CCC2)c1 (stereo not given) | -11.5
CCc1cccc(N2CCC(NC(=O)CCNC(N)=O)CC2)c1 | -12.5
Cc1ccc(NC2CCN(C(=O)COc3cccc(F)c3)CC2)nn1 | 3.11
COCCOc1ccccc1C(=O)NCCN(C)C(C)C | 0.449
COc1cccc(CCC(=O)N2CCCC(c3nncn3C)C2)c1 (stereo not given) | -20.1
CC(Cn1cccn1)NC(=O)N1CCN(Cc2ccsc2)CC1 (stereo not given) | -11.6
CCc1nc(C)c(C(=O)NCCNc2cnccn2)s1 | -4.64
Cn1cc(CN2CCCN(C(=O)c3ccc4c(c3)COC4)CC2)cn1 | -4.27
O=C(CCc1ccc(Cl)s1)N1CCCC(n2cncn2)C1 (stereo not given) | -7.7
O=C(Cc1ccc(F)cc1)N1CCN(CC(O)C2CC2)CC1 (stereo not given) | -15.2
Cn1cncc1CN1CCC2(CC1)COCCN(S(C)(=O)=O)C2 | 4.73
COCCNC(=O)[C@@H]1C[C@@H]2CCN(c3ncccn3)C[C@H]2O1 | -2.48
Cn1ncc2c1CCCC2NCc1cccc(F)c1 (stereo not given) | -15.6
O=C(c1ccsc1)N1C[C@H]2CN(Cc3cccnc3)C(=O)[C@H]2C1 | -5.15
Fc1cnc(N2CCCn3cnc(COc4cccnc4)c3C2)nc1 | 1.42
COc1ccc(CN2CC[C@H]3[C@H](CO[C@H]3CNC(=O)N(C)C)C2)cc1 | 6.96
CN(C)C(=O)COCc1cncc2c1CCN(C1CCOCC1)C2 | 9.66
CC(C)n1cnc2c1C(C(=O)N(C)C)N(Cc1ccccc1)CC2 (stereo not given) | -2.56
CN(Cc1cccnc1)[C@@H]1CN(CC2CC2)[C@@H]2CCCO[C@H]12 | -1.48
CC(=O)N1C[C@H]2CC[C@@H](C1)N(Cc1ccc(Cn3cccn3)cc1)C2 | 0.0531
Nc1cc(C(=O)N2C[C@@H]3CC[C@H]2CN(Cc2cccnc2)C3)ccn1 | 0.624
